Measurements as given in article PMC2947842 (Bioorganic & medicinal chemistry, 2010).
Positions of bridges follow the written chain, without caps; N, C: chain ends. Non-standard residues stand in square brackets, D forms with d. Residues, ends and D or L forms follow the SMILES beside them.

Test system: B16/F1 melanoma cells
Assay: Clonogenic cytotoxicity
Format: cell-based, murine
Conditions: 0.1 μM peptide, 3 h incubation at 37 °C, colonies after 6 days
How it was run: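 B16/F1 cells seeded at 200 cells/well and exposed for 3 h at 37 °C in culture medium to 0.1 μM test peptide, comparator peptides, or medium alone. Washed twice with PBS and regrown in medium for 6 days. Fixed in methanol:glacial acetic acid (3:1), hematoxylin-stained, and scored by microscope; colonies over 50 cells counted as survivors. Survival normalized to untreated (100%). Unpaired Student t-test, p<0.05.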

Molecule	Decrease in clonogenic survival in comparison with the untreated group [%]
CC(C)[C@H](NC(=O)[C@@H]1CCCN1C(=O)[C@H](CCCNC(=N)N)NC(=O)[C@H](CS)NC(=O)[C@H](Cc1c[nH]c2ccccc12)NC(=O)[C@H](CCCNC(=N)N)NC(=O)[C@@H](Cc1ccccc1)NC(=O)[C@H](Cc1c[nH]cn1)NC(=O)[C@H](CCC(=O)O)NC(=O)[C@H](CS)NC(=O)[C@H](CS)NC(=O)[C@H](CCCNC(=N)N)NC(=O)[C@@H]1CC(=O)N[C@@H](CCCNC(=N)N)C(=O)NCC(=O)N[C@@H](CC(=O)O)C(=O)N[C@H](Cc2ccc(O)cc2)C(=O)N1)C(N)=O [RGD-Arg-(Arg^11)CCMSH] (RGD[dY]DRCCEH[dF]RWCRPV-NH2; lactam N-5; C-terminus assumed)	62
[Cys^3,4,10, D-Phe^7, Arg^11]α-MSH3-13 [(Arg^11)CCMSH]	11
